Bioassay records as filed in PubChem BioAssay.
KCNQ1 block: inhibitors of human KCNQ1 potassium channel | P51787 | CHO-K1 KCNQ1, FluxOR thallium flux fluorescence; stronger effect = higher value | B-score at 10 µM | 310,000 tested, 1.3% active | AID 2642;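 active = compounds whose thallium flux B-score, printed positive for inhibition, exceeds three library SD while starting fluorescence stays within three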;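 also: channel opened by potassium depolarization with thallium stimulus after 20 min compound exposure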
hERG rescue: shields human hERG channel from block by proarrhythmic agents; Q12809; CHO-hERG, FluxOR thallium flux, dofetilide IC70 present; activation (rescue from dofetilide block), less the hit threshold, % at 10 µM; 310,000 tested, 0.51% active; AID 1511;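 active = activation above the mean of controls blocked by dofetilide plus 5 SD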;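 also: thallium influx through hERG after potassium depolarization seen as dye fluorescence rise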
KCNQ1 pot: human KCNQ1 channel potentiation or activation; P51787; CHO-K1 KCNQ1, thallium flux FluxOR fluorescence; stronger effect = higher value; B-score at 10 µM; 310,000 tested, 0.35% active; AID 2648;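 active = fluorescence ratio B-score, a plate-corrected score, at least three library SD, with initial intensity B-score within 5 SD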
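Material: CHO-K1 cells stably expressing KCNQ1. Medium: assay buffer for compound exposure, DMSO matched across wells. Reagent: K+/Tl+ depolarizing stimulus. Compound dosing: single-concentration screen. Times: 37 °C overnight plating, 90-min dark dye load, 20-min compound pretreatment. Technique: FluxOR Tl+ flux fluorescence.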
KCNK9 block: human KCNK9 channel inhibition; 310,000 tested, 1.2% active; B-score at 10 µM; Q9NPC2; HEK293 KCNK9, FluxOR thallium flux fluorescence; stronger effect = lower value; AID 488922;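 active = ratio B-score over 3 SD below the library mean, with starting fluorescence within 5 SD of its mean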;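 also: negative B-score means less thallium flux so channel inhibition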
Target sequence (Q9NPC2 whole entry, looked up): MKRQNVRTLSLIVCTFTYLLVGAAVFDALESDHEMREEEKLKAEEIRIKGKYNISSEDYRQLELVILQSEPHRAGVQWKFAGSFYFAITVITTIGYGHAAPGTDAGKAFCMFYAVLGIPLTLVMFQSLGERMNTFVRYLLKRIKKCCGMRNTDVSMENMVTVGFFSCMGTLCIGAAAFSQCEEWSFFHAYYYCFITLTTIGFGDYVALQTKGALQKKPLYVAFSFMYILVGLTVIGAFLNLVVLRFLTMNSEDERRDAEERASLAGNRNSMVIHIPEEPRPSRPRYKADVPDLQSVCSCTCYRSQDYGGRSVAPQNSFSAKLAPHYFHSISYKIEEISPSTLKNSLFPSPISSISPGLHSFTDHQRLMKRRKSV
Kir21 block: blocks the mouse Kir2.1 inward-rectifier potassium channel | B-score at 10 µM | HEK293-Kir2.1, FluxOR thallium flux fluorescence; stronger effect = lower value | 310,000 tested, 0.85% active;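 active = fluorescence ratio B-score at or below minus 3 SD of library scores, with starting-brightness B-score within 2 SD, cut at about -4.2 in these data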;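 also: channel flux triggered by added potassium and thallium sulfate stimulus; B-score of peak minus minimum fluorescence over baseline after thallium stimulus; more negative B-score means stronger Kir2.1 block with less thallium influx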
KCNK3 block: human KCNK3 channel inhibition, primary screen; CHO-KCNK3 thallium flux, FluxOR fluorescence; stronger effect = lower value; B-score at 10 µM; 340,000 tested, 0.84% active; AID 602410;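 active = B-score under library mean minus 4 SD, starting fluorescence ratio at most library mean plus 5 SD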;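 also: more negative B-score means stronger inhibition of thallium flux through KCNK3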
KCNK9 block conf: human KCNK9 inhibitor confirmation. shares compounds with KCNK9 block. HEK293 KCNK9 cells, FluxOR thallium flux fluorescence. inhibition, % at 10 µM. 4,900 tested, 43% active;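 active = thallium signal inhibited by more than 5 SD of the compound-free buffer control wells, on both duplicate plates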;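 also: 0% = assay buffer control wells without compound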
Kir21 sel: selectivity of KCNK9 modulators against mouse Kir2.1; Kir2.1 cells, FluxOR thallium flux fluorescence; shares compounds with KCNK9 block; 4,900 tested, 4% active; inhibition, % at 10 µM;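 active = thallium signal drop more than 5 SD beyond the mean of the no-compound control wells, seen in both duplicate plates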;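 also: signal is fluorescence rise after thallium addition divided by baseline fluorescence; plate controls were assay buffer only for no effect and full block by chlorpromazine control for full effect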
KCNK9 uninduced: second counter-screen for KCNK9 modulators: effect in non-induced cells; shares compounds with KCNK9 block; non-induced KCNK9-HEK293, FluxOR thallium flux; inhibition, % at 10 µM; 4,900 tested, 40% active; AID 492997;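 active = thallium signal drop beyond 5 SD of the untreated control mean, on both duplicate plates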;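 also: plate controls were buffer only IC0 wells for no effect and SID17386958 at its maximal inhibitory level for full effect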
* = called active by the depositor; i = inactive; nt = not tested or not shown. An excerpt weighted towards active compounds, which were near 3.7% of everything screened.

SMILES	KCNQ1 block	hERG rescue	KCNQ1 pot	KCNK9 block	Kir21 block	KCNK3 block	KCNK9 block conf	Kir21 sel	KCNK9 uninduced
CCCCNC(=O)Nc1ccccc1CC	i	1	i	i	-0.17	i	nt	nt	nt
Cc1oc(-c2ccc(Cl)cc2)nc1CN1CCC(C(=O)NCCCN2CCCC(C)C2)CC1 (stereo unspecified)	i	-9	i	i	-1.2	i	nt	nt	nt
O=C(Nc1ccncc1)c1c(F)c(F)c(F)c(F)c1F	i	1	i	-11*	1.2	i	36%*	i	28%*
CCOC(=O)C1=C(C)NC(=S)NC1c1ccc(-c2cccc(Cl)c2C)o1 (stereo unspecified)	i	-7	i	-8.6*	0.61	i	i	i	i
Cc1cccc(Cn2c(=O)c3c(nc4n3CCCN4Cc3ccccc3)n(C)c2=O)c1	i	3	i	i	-1.3	i	nt	nt	nt
COc1ccc(NC(=O)CN2C(=O)NC(c3ccccc3)(c3ccccc3)C2=O)cc1OC	i	-2	i	-16*	-0.78	i	i	i	i
CC1C(=NO)C(C)C(c2ccc(N(C)C)cc2)NC1c1ccc(N(C)C)cc1 (stereo unspecified)	i	-4	i	i	-0.65	i	i	i	i
CC1CCC(NC(=O)c2ccc(NC(=O)c3ccc(=O)[nH]c3)cc2)CC1 (stereo unspecified)	i	-8	i	i	-0.4	nt	nt	nt	nt
O=C(C1CC(=O)N(c2ccccc2)C1)N1CCN(c2ccccc2F)CC1 (stereo unspecified)	i	-12	i	i	1.7	i	nt	nt	nt
CCOC(=O)c1cccc(COC(=O)c2cccc(-c3nnc(-c4ccccc4)o3)c2)c1	i	-17	i	-19*	-0.08	i	68%*	i	24%*
CC1CCCC(C)N1CC(O)COCc1ccccc1F (stereo unspecified)	i	-3	i	i	-0.46	i	nt	nt	nt
CS(=O)(=O)c1ccc(-c2sc3cc4c(cc3c2C(=O)NN2CCOCC2)OCO4)cc1	nt	nt	nt	nt	nt	i	nt	nt	nt
COC(=O)c1cc(=O)n(CCc2ccccc2F)c(=Nc2ccc(F)c(Cl)c2)s1	i	-3	i	-14*	2.2	i	44%*	i	36%*
CS(=O)(=O)c1ccc(C(=O)NNC(=O)c2ccccc2-n2cccc2)cc1	nt	nt	nt	nt	nt	i	nt	nt	nt
CS(=O)(=O)NCCCCCCNS(C)(=O)=O	i	-7	i	i	0.78	i	nt	nt	nt
Cc1cccc(N2CCN(Cc3nc(-c4ccccc4Cl)oc3C)CC2)n1	i	-13	i	i	0.55	i	i	i	i
C=CCOc1ccc(/C=C2\SC(=S)N(NS(=O)(=O)c3ccc(C)cc3)C2=O)cc1	i	-4	24*	i	-1.3	i	i	i	i
CCCCC(=O)Nc1cccc(-c2nc3ncccc3o2)c1	i	-23	i	-11*	-0.05	i	34%*	i	i
Cc1noc(C)c1COc1ccc(C(=O)NCCc2ccc(F)cc2)cc1	nt	nt	nt	nt	nt	i	nt	nt	nt
COc1cccc(-c2cc(C(F)(F)F)n3nc(C(=O)N4CCCCC4c4cccnc4)cc3n2)c1 (stereo unspecified)	i	-11	i	-8.1*	-0.74	i	42%*	i	i
CC1Cc2ccccc2N1C(=O)c1cc2sccc2n1Cc1ccc(F)cc1 (stereo unspecified)	8*	-11	i	-9.8*	0.68	i	37%*	i	23%*
COc1ccc(NC(=O)CN2CCN(CC(=O)Nc3ccccc3F)CC2)c(OC)c1	i	-15	i	i	-0.15	i	nt	nt	nt
CCOc1ccccc1OCCN1CCC(Cc2ccccc2)CC1	i	-12	i	i	-2.9	i	i	i	i
COc1cc(C(=O)Nc2nnc(S(=O)(=O)N3CCCCCC3)s2)cc(OC)c1OC	i	-11	i	i	-0.41	i	nt	nt	nt
CC(C)c1ccc(OCc2ccc(C(=O)N3CCN(c4ccccn4)CC3)cc2)cc1	6*	-8	i	i	-0.82	i	i	i	i
SMILES	KCNQ1 block	hERG rescue	KCNQ1 pot	KCNK9 block	Kir21 block	KCNK3 block	KCNK9 block conf	Kir21 sel	KCNK9 uninduced
CC(=O)/C(N=Nc1cccc(C(F)(F)F)c1)=C(\C)O	i	-4	i	i	1	i	nt	nt	nt
COc1cccc(OCC(=O)Nc2cc(Cl)ccc2Oc2ccccc2)c1	i	-8	i	i	-1.4	i	nt	nt	nt
Cc1cc(C)nc(/N=c2/ssnc2Cl)c1	i	-9	i	i	-0.19	i	i	i	i
Cc1sc(NC(=O)c2ccco2)c(C(c2cccnc2)N2CCC(C)CC2)c1C (stereo unspecified)	9*	-9	i	-14*	-0.03	i	66%*	i	42%*
O=C(O)C1CCN(Cc2cccnc2)CC1	i	-4	i	i	-0.03	i	nt	nt	nt
CC(C)(C)c1ccc(Cn2c(=N)n(CC(O)c3ccco3)c3ccccc32)cc1 (stereo unspecified)	9*	-32	i	-11*	-6.2*	-12*	40%*	43%*	26%*
CCOc1ccccc1C1N=C(c2ccc(OC)cc2)CC(c2ccccc2O)N1 (stereo unspecified)	i	-17	i	i	-1.6	i	i	i	i
CCOC(=O)N1CCC(NC(=O)CSCc2nc(-c3ccc(OCC)cc3)oc2C)CC1	i	-7	i	i	0.54	i	nt	nt	nt
CCCCN1C[C@H](CO)Oc2cccc(F)c2S1(=O)=O	nt	nt	nt	nt	nt	i	nt	nt	nt
O=C(NC12CC3CC(CC(C3)C1)C2)c1cc(F)c(F)c(F)c1F	i	-1	i	i	-0.62	i	i	i	i
CN1CCN(S(=O)(=O)c2ccc3c(c2)NC(=O)CS3)CC1	i	-1	i	i	-1.8	i	nt	nt	nt
CCOC(=O)C(C(=O)OCC)N(C#N)c1nc(N(C)C)nc(N(C)C)n1	i	-6	i	i	0.34	i	nt	nt	nt
Cc1ccc(-c2n[nH]c(=S)c3ccccc23)cc1S(=O)(=O)NCC1CCCO1 (stereo unspecified)	i	-7	i	i	-0.73	i	nt	nt	nt
CCOc1ccc(OCC)c(NC(=O)CN2CCN(c3cccc(C)c3)CC2)c1	i	-6	i	i	1.1	i	nt	nt	nt
